Hits are enriched below; roughly 3.5% of the tested compounds scored in any of these assays.
RGS4 act – potentiators or activators of RGS4. HEK293 M3R/inducible RGS4, carbachol calcium flux Fluo4; stronger effect = lower value. B-score at 10 µM. 310,000 compounds, 0.92% hits;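 active means B-score of the integrated calcium signal more than 4 SD below the library mean, with starting fluorescence not abnormally high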;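 further: negative B-score means reduced calcium response which marks RGS4 activation or potentiation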
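Test system: HEK293 cells with stable M3R and inducible RGS4; also added: carbachol at ECmax as muscarinic agonist stimulus; schedule: dye loading 30 min 37 °C, buffer rest 30 min RT; technique: kinetic calcium fluorescence imaging with Fluo4-AM dye, 2 µM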
RGS4 inh – human RGS4 inhibition; HEK293 M3R/RGS4 inducible, Fluo-4 calcium flux; stronger effect = higher value; triggered by carbachol at its EC20; B-score at 10 µM; P49798; 310,000 compounds, 0.45% hits;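 active means B-score, a plate-corrected calcium signal, over three deviations above library mean, with baseline fluorescence within five deviations of library mean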;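 further: RGS4 expression induced by doxycycline in cells with stable M3 receptor; B-score is computed from the integrated fluorescence ratio over baseline after carbachol; higher B-score means a larger calcium signal and so more RGS4 inhibition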
Target sequence (P49798 whole entry, looked up): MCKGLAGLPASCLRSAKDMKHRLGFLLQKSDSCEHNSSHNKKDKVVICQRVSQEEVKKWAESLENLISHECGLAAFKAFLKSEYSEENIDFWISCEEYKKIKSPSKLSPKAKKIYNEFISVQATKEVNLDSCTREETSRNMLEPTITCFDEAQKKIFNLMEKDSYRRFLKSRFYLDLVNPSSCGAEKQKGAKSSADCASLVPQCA
MrgX1 PAM – allosterically activates human MrgX1 receptor signaling | Q96LB2 | MrgX1-HEK293, Fluo-4 calcium flux, FDSS; stronger effect = higher value | AID 588675 | 310,000 compounds, 0.63% hits | B-score at 10 µM;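 active means plate-corrected calcium response at least 3 library SD above typical, normal starting fluorescence, not activating the receptor alone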;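 further: compound read alongside a low EC10 to EC30 dose of BAM8-22 agonist; peak minus trough fluorescence over baseline measured at the second addition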
MrgX1 agonist – human MrgX1 receptor agonism, primary screen; Q96LB2; 310,000 compounds, 0.44% hits; MrgX1-HEK293 cells, Fluo-4 calcium fluorescence, agonist mode; stronger effect = higher value; B-score at 10 µM;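 active means calcium response B-score plate-corrected fluorescence ratio at least 3 library SD, with starting fluorescence B-score inside 5 SD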
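Test system: HEK293 cells stably expressing human MrgX1 receptor; amount: 15,000 cells per well; doses: compound delivered in addition one of three; times: overnight plating before 1 h dye loading; detection: Fluo-4 NW calcium-flux fluorescence, kinetic read; read-out basis: B-scored fluorescence response ratio; controls: positive and negative controls per plate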
MrgX1 antagonist – blocks BAM8-22 activation of human MrgX1 receptor; Q96LB2; MRGX1-HEK293 calcium flux, Fluo-4, BAM8-22 antagonism; stronger effect = lower value; B-score at 10 µM; 310,000 compounds, 1.3% hits;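 active means calcium-response B-score plate-corrected more than 3 library SD below zero, starting fluorescence within 5 deviations, no agonist response on first addition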;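 further: peak minus trough fluorescence over baseline after final BAM8-22 challenge near maximal dose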
Each line names hits and unclear results; the compound was inactive in the other large screens.

COc1cc(/C=C2\C(=N)N3N=C(C)SC3=NC2=O)cc(Cl)c1OCCOc1ccc(NC(C)=O)cc1	MrgX1 PAM 7.61
COc1cccc(/C=C/C(=O)OCC(=O)c2ccc3c(c2)NC(=O)CO3)c1OC	MrgX1 PAM 11
COc1ccc(NC(=S)NCc2ccco2)c(OC)c1	none
C[C@H]1CC[C@@]2(O[C@@H](CCO)C[C@H](O)[C@H]2O)O1	none
COc1cccc(N2CCN(c3ncnc4c3cnn4-c3ccc(C)cc3C)CC2)c1	RGS4 act -6.97
Oc1ccc(N=C/C=C/c2ccc(Br)cc2)cc1-c1nc2ccccc2s1	RGS4 inh 6.2
Cc1cc(Br)ccc1OCC(=O)NC1CCCC1	none
COc1ccc(OC)c(-n2c(C)ccc2-c2ccc(S(C)(=O)=O)cc2)c1	none
O=C(NC1CCCCCC1)c1cc(=O)[nH]c2ccc(S(=O)(=O)N3CCOCC3)cc12	none
CC(C)N(C(=S)Nc1cccc(C(F)(F)F)c1)C(C)c1ccccn1 (centres undefined)	MrgX1 antagonist -9.46
CNc1nc(CC(C)=O)ns1	none
COC(=O)c1cccc(-c2ccc(/C=N/N3C(=O)C4C5C=CC(C6CC56)C4C3=O)o2)c1 (centres undefined)	RGS4 act -9.9
CCCCc1cn([C@@H](CCCCN)C(=O)N2CCNCC2)nn1	none
CCOCCCn1c(=N)c(C(=O)NCc2ccc3c(c2)OCO3)cc2c(=O)n3cccc(C)c3nc21	RGS4 act -8.5
CCN1CCSc2ccc(C(=O)NCc3ccc(OC(C)C)cc3)cc21	none
c1cnc(N2CC[N+]3(CCCC3)CC2)nc1	RGS4 act -7.73
COc1ccc(NC(=O)CN(C)C(=O)c2cc(-c3ccncc3)nc3ccccc23)cc1	none
C#CCOCCOCCOCCNc1nc(N2CCN(C(=O)[C@H](CCCCN)n3cc(C(N)CO)nn3)CC2)nc(N2CCN(C(=O)[C@H](CCC(=O)O)n3cc(C(N)[C@H](C)CC)nn3)CC2)n1 (some centres undefined)	MrgX1 antagonist -4.5
Cc1ccc(-c2ccc(/C=N\NC(=O)c3cc4c(ccc5ccccc54)o3)o2)cc1[N+](=O)[O-]	none
COc1ccc(C2NC(=O)N(C)C3=C2C(=O)CC(C)(C)C3)cc1OC (centres undefined)	none
Cc1ccc(CNC(=O)c2cc3c(C)nc4ccccc4c3o2)cc1	none
CS(=O)(=O)c1nc(-c2cccs2)cc(C(F)(F)F)n1	MrgX1 agonist 36.3
Cc1ccc(C)c(NC(=O)c2ccccc2O)c1	none
CC(C)COc1ccc(C(=O)OCC(=O)N(C)CC(=O)Nc2ccc(F)cc2)cc1	none
N#CC1CC(c2ccc([N+](=O)[O-])cc2)=NN1c1ccc([N+](=O)[O-])cc1 (centres undefined)	MrgX1 antagonist -6.2
Cc1cc(C)c2nc(N3CCC(C(=O)NCCCN4CCCC4=O)CC3)sc2c1	none
Cc1cccn2c(=O)c3cc(C(=O)NCCc4ccccc4)c(=N)n(Cc4ccco4)c3nc12	RGS4 act -8.6
COc1cccc([C@@H]2CC=C(C(=O)O)[C@H](c3ccccc3F)N2S(=O)(=O)c2ccc(C)cc2)c1	MrgX1 PAM 8.35 (no result: RGS4 act, RGS4 inh)
COc1ccc(-c2nnc(SCc3ccccn3)n2C)cc1	none
O=[N+]([O-])c1ccc(Nc2nc(NCCO)nc(N3CCCC3)n2)cc1	none
COc1cccc(C(=O)NC(=S)Nc2ccc(N3CCCC3)cc2)c1	none
Cc1ccc(C2C=C(c3ccccc3OC(F)F)Nc3ncnn32)cc1 (centres undefined)	none
COCC(=O)NNC(=S)Nc1cccc(C)c1C	MrgX1 antagonist -5.1
CSc1sccc1/C=C(/C#N)C(=O)c1ccco1	MrgX1 agonist 37
CCOC(=O)COc1ccc(/C=C2/C(=O)NN(c3ccc(F)cc3)C2=O)cc1OC	MrgX1 agonist 46.3
COCCNC(=O)CN1C(=O)COc2ccc(S(=O)(=O)N3CC(C)CC(C)C3)cc21 (centres undefined)	none
COC(=O)CCCCCCCCCCN1CCCCC1	RGS4 act -9.2
CC(C)CNC(=S)NNC(=O)c1csc2c1CCC(C)C2 (centres undefined)	none
CCc1ccc(NC(=O)C(CC)Sc2nc3ccsc3c(=O)n2CCC(=O)O)cc1 (centres undefined)	none
O=[N+]([O-])CC(c1ccc(F)cc1)c1c[nH]c2ccccc12 (centres undefined)	MrgX1 PAM 6.5
COc1ccccc1CNC(=O)CN(c1ccc(C)cc1)S(=O)(=O)c1c(C)noc1C	none
COc1cccc(C2c3c(-c4cc(Cl)c(C)cc4O)n[nH]c3C(=O)N2Cc2cccnc2)c1 (centres undefined)	RGS4 inh 11
Cc1ccc(/C=C2/Sc3ccccc3N(CC(=O)NCCCOC(C)C)C2=O)cc1	MrgX1 antagonist -4.79
